The values below come from paper PMC3773367 (Biochemistry, 2010).

One data set deals with wild-type ArsA (Escherichia coli, UniProt P08690). The following applies: read-out: Km for ATP.
Data set [1] deals with ThArsA. The format is biochemical. The conditions noted are these: read-out: Km for ATP.
The test system of a further data set is E. coli strain JM109. Put plainly: Arsenite resistance assay. The format is cell-based, Escherichia coli.
For data set [2], the target named is ThArsA. Put plainly: Photoaffinity labelling with increasing 8-azido[γ-32P]ATP. The conditions noted are these: read-out: apparent Kd. The format is binding.
A further data set has as its target K16Q ThArsA. The data set is described as above. The format is binding. The following applies: read-out: apparent Kd.
The nature of data set [3]: ATPase activity, NADH-coupled assay. The following applies: for ATPase activity relative to wild type: % of wild-type activity. In kind it is biochemical, Escherichia coli.
A further data set is described as follows: Sb. In kind it is binding, Escherichia coli. The conditions noted are these: 10 μM ArsA, 2 mM ATPγS, 2.5 mM MgCl2; Sb(III) per ArsA. In short, it runs like this: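 Purified ArsA buffer-exchanged into 50 mM MOPS-KOH pH 7.5. Incubated 1 h on ice with 2 mM ATPγS, 2.5 mM MgCl2 and a range of potassium antimonyl tartrate concentrations. Unbound metalloid removed on a spin gel-filtration column in the same buffer. Eluate diluted in 2% HNO3 and antimony measured by ICP-MS against an antimony standard. Binding expressed as a function of Sb(III) concentration.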

Residue numbers refer to the chain shown, from its start. Names may count otherwise.

Chain of wild-type ArsA (P08690 whole entry): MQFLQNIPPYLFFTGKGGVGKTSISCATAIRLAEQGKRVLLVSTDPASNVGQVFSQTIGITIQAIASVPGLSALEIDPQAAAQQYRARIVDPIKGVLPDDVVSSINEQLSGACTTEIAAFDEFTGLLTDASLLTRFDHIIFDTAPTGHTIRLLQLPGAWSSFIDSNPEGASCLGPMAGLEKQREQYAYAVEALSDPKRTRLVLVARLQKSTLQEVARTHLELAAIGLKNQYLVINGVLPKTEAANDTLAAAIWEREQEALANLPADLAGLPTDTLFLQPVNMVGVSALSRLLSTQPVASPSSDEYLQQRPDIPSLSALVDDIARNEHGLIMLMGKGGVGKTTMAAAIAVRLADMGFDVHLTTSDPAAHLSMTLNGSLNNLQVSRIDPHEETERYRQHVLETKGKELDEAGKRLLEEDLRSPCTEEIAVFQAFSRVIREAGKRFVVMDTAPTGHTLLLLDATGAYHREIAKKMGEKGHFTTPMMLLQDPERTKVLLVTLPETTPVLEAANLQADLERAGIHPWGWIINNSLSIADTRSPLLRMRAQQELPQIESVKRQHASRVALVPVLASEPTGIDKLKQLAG

The term Km denotes the concentration of substrate that gives half-maximal velocity. As for `Nc1ncnc2c1ncn2[C@@H]1O[C@H](COP(=O)(O)OP(=O)(O)OP(=O)(O)O)[C@@H](O)[C@H]1O` [ATP, adenosine 5'-triphosphate], the Km on wild-type ArsA and in the data set with ThArsA [1] was 170 µM in each case.

Consider `O=[As][O-].[Na+]` [sodium arsenite], for which, in the data set on E. coli strain JM109 (cells expressing wild-type arsA and arsB genes), the “sodium arsenite concentration in which cells could grow” value is 5 mM. In addition, the “sodium arsenite concentration at which cells were sensitive” value in the data set with E. coli strain JM109 (cells without an ars operon) worked out at 1 mM.

Consider `[N-]=[N+]=Nc1nc2c(N)ncnc2n1[C@@H]1O[C@H](COP(=O)(O)OP(=O)(O)OP(=O)(O)O)[C@@H](O)[C@H]1O` [8-azido[γ-32P]ATP, 8-azidoadenosine 5'-[γ-32P]triphosphate], for which the Kd at ThArsA [2] turned out to be 50 µM; at K16Q ThArsA, 55 µM.

B1: K16Q ArsA: ArsA with signature Lys16 (A1 half) changed to glutamine (protein, UniProt P08690 1-583, looked up, variant K16Q)
Arsenical pump-driving ATPase: MQFLQNIPPYLFFTGQGGVGKTSISCATAIRLAEQGKRVLLVSTDPASNVGQVFSQTIGITIQAIASVPGLSALEIDPQAAAQQYRARIVDPIKGVLPDDVVSSINEQLSGACTTEIAAFDEFTGLLTDASLLTRFDHIIFDTAPTGHTIRLLQLPGAWSSFIDSNPEGASCLGPMAGLEKQREQYAYAVEALSDPKRTRLVLVARLQKSTLQEVARTHLELAAIGLKNQYLVINGVLPKTEAANDTLAAAIWEREQEALANLPADLAGLPTDTLFLQPVNMVGVSALSRLLSTQPVASPSSDEYLQQRPDIPSLSALVDDIARNEHGLIMLMGKGGVGKTTMAAAIAVRLADMGFDVHLTTSDPAAHLSMTLNGSLNNLQVSRIDPHEETERYRQHVLETKGKELDEAGKRLLEEDLRSPCTEEIAVFQAFSRVIREAGKRFVVMDTAPTGHTLLLLDATGAYHREIAKKMGEKGHFTTPMMLLQDPERTKVLLVTLPETTPVLEAANLQADLERAGIHPWGWIINNSLSIADTRSPLLRMRAQQELPQIESVKRQHASRVALVPVLASEPTGIDKLKQLAG
For B1, the “ATPase activity relative to wild type” value in data set [3] is 70%; in data set [3] (listed as K16Q), “approximately 70%”. Moreover, the EC50 in data set [3] (read-out: concentration of antimonite [Sb(III)] required for half-maximal activation) amounted to 20 µM. Moreover, the “reduction in the affinity of ATP” value in data set [3] (versus wild type) stood at 3 fold.

B2: C113A/C422A: ArsA derivative lacking the Sb(III)-binding residues Cys113 and Cys422 (protein, UniProt P08690 1-583, looked up, variant C113A C422A)
Arsenical pump-driving ATPase: B1 Arsenical pump-driving ATPase with Q16K, C113A, C422A
Turning to B2, the “stoichiometry of Sb(III) binding” value in “Sb” was “only background levels”.

B3: K335Q ArsA: ArsA with signature Lys335 (A2 half) changed to glutamine (protein, UniProt P08690 1-583, looked up, variant K335Q)
Arsenical pump-driving ATPase: B1 Arsenical pump-driving ATPase with Q16K, K335Q
With B3, the “ATPase activity (in words)” value in data set [3] (purified protein) was “inactive”.
